Columns and labels:
Type in all cases: ADME, organism-based
Homo sapiens [1] = experiment: Clearance in iv dosed critically ill patient with acute kidney injury during extended daily diafiltration; details: in vivo
Method in brief: (§1)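 Patients were 14 critically ill adults with AKI on EDD-f, 28 doses in total. Gentamicin was given as a 30-min central venous infusion. Arterial plasma was sampled predose and at 15, 30, 60, 120, 180, 300, 480 and 600 min, plus samples between EDD-f sessions. Plasma levels were measured by Synchron LX assay (LOD 0.3 mg/liter). A two-compartment NONMEM model (FOCE with interaction) was fitted with EDD-f as a covariate.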

Homo sapiens [2] = experiment: Half life in iv dosed critically ill patient with acute kidney injury during extended daily diafiltration; details: in vivo; method in brief: as §1
Homo sapiens [3] = experiment: Clearance iv dosed in critically ill patient with acute kidney injury; details: in vivo; method in brief: as §1
Homo sapiens [4] = experiment: Half life in iv dosed critically ill patient with acute kidney injury; details: in vivo; method in brief: as §1
Homo sapiens [5] = experiment: AUC (0 to 24 hrs) in critically ill patient with acute kidney injury at 4 mg/kg, iv administered as 30 mins infusion; parameters: time < 24 hr, dose 4 mg/kg, route intravenous; details: in vivo
Method in brief: (§2)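 Monte Carlo simulation in NONMEM from the final covariate population model. 1,000 simulated subjects per regimen, modelled on a person (70 kg, BMI 23.6 kg/m²). Weight-based doses were given at EDD-f start or 30 min, 1 h, 2 h or 4 h before a 10-h EDD-f session, every 24 h or every 48 h. Targets were Cmax and AUC0-24, assuming an MIC of 1 mg/liter.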

Homo sapiens [6] = experiment: AUC (0 to 24 hrs) in critically ill patient with acute kidney injury at 5 mg/kg, iv administered as 1 hr infusion; parameters: dose 5 mg/kg, route intravenous; details: in vivo; method in brief: as §2
Homo sapiens [7] = experiment: Cmax in critically ill patient with acute kidney injury at 4 mg/kg, iv administered as 30 mins infusion; parameters: dose 4 mg/kg, route intravenous; details: in vivo, 0.5 h; method in brief: as §2
Homo sapiens [8] = experiment: Cmax in critically ill patient with acute kidney injury at 5 mg/kg, iv administered as 1 hr infusion; parameters: dose 5 mg/kg, route intravenous; details: in vivo; method in brief: as §2
Homo sapiens [9] = experiment: AUC (0 to 24 hrs) in critically ill patient with acute kidney injury at 5 mg/kg, iv administered every 24 hrs; parameters: time < 24 hr, dose 5 mg/kg, route intravenous; details: in vivo; method in brief: as §2
Homo sapiens [10] = experiment: AUC (0 to 24 hrs) in critically ill patient with acute kidney injury at 6 mg/kg, iv administered every 48 hrs; parameters: time < 24 hr, dose 6 mg/kg, route intravenous; details: in vivo; method in brief: as §2
Homo sapiens [11] = experiment: Cmax in critically ill patient with acute kidney injury at 5 mg/kg, iv administered every 24 hrs; parameters: dose 5 mg/kg, route intravenous; details: in vivo; method in brief: as §2
Homo sapiens [12] = experiment: Cmax in critically ill patient with acute kidney injury at 6 mg/kg, iv administered every 48 hrs; parameters: dose 6 mg/kg, route intravenous; details: in vivo; method in brief: as §2

Sequence: GENTAMICIN
- CL (Homo sapiens [1]): 2.54 L/h
- t1/2 (Homo sapiens [2]): 13.8 h
- CL (Homo sapiens [3]): 0.23 L/h
- t1/2 (Homo sapiens [4]): 153.4 h
- AUC (Homo sapiens [5]): 70000 ng·h/mL
- Cmax (Homo sapiens [6]): > 10000 ng/mL
- AUC (Homo sapiens [7]): 70000 ng·h/mL
- Cmax (Homo sapiens [8]): > 10000 ng/mL
- AUC (Homo sapiens [9]): 135700 ng·h/mL
- AUC (Homo sapiens [10]): 88700 ng·h/mL
- Cmax (Homo sapiens [11]): > 10000 ng/mL
- Cmax (Homo sapiens [12]): > 10000 ng/mL

Reference: ChEMBL document CHEMBL1649316, “Using population pharmacokinetics to determine gentamicin dosing during extended daily diafiltration in critically ill patients with acute kidney injury” (Antimicrob Agents Chemother, 2010)
